Data as given in PubChem BioAssay AID465 (The Scripps Research Institute Molecular Screening Center, 2006).
About 130 (0.21%) of roughly 62,000 compounds were called active.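 The calls were made as follows: active = inhibition above the mean of all tested compounds plus 3 SD (cut at about 40% in these data); inactive = the rest.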 The sample as a whole holds a higher share of actives than the screen did.

Test: lowered NF-kB luciferase signal in HEK293 cells – cell-based, HEK-293 luciferase reporter, PMA/ionomycin, luminescence, antigen receptor NF-kB inhibitor project, primary screen (AID 465);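 also: 0% = stimulated DMSO wells and 100% = 10 µM reference inhibitor 5653914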
Settings: HEK-293 NF-kB luciferase reporter, at 3 µM, hits give high values
Summary of the method: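 System – HEK-293 cells with stable firefly luciferase reporter driven by four HIV NF-kB elements · Doses – one dose, 3 µM · Schedule – 1 h compound pre-incubation, 16 h PMA/ionomycin at 37 °C · Technique – luminescence from luciferase substrate reagent · Measure – percent inhibition normalized per plate to DMSO and reference-inhibitor controls · Replicates – tested once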

| SMILES | inhibition |
| --- | --- |
| Cc1ccc(NC(=O)CCNS(=O)(=O)c2ccc3c(c2)oc(=O)n3C)cc1C | 13.6% (inactive) |
| CCOC(=O)N1CCN(C(=O)c2cc3c(ccc4ccccc43)oc2=O)CC1 | 12.5% (inactive) |
| Cc1nnc(SCC(=O)N(C(C)C)C(C)C)nc1C | 6.1% (inactive) |
| O=C(CN1CCN(C(=O)c2ccco2)CC1)Nc1ccc(Cl)c(C(F)(F)F)c1 | 3.2% (inactive) |
| Cc1ccc(C(=O)Nc2nnc(-c3ccncc3)s2)o1 | 7.3% (inactive) |
| CCOC(=O)Cc1csc(NC(=O)CN(C)S(=O)(=O)c2ccc3c(c2)CCC(=O)N3)n1 | 0.2% (inactive) |
| CNC(=O)CN1C(=O)c2ccccc2S1(=O)=O | 16.9% (inactive) |
| CCCCc1nc2c(=O)[nH]c3ccccc3c2o1 | 7.6% (inactive) |
| CCOCCc1c(O)nc(SCC(=O)NCc2ccco2)[nH]c1=O | 2.4% (inactive) |
| Cn1nnnc1SCC(=O)N1CCN(Cc2ccccc2)CC1 | 10.7% (inactive) |
| CCOC(=O)N1CCC(NC(=O)Cn2cc3c(n2)CCCCC3)CC1 | 17.8% (inactive) |
| CCCCCN(C(=O)NC(=O)Nc1ccccc1OC)S(C)(=O)=O | 7.9% (inactive) |
| Cc1nc2c(-c3ccc(F)cc3)c(C)nn2c(C)c1CCC(=O)N1CCN(c2ccccn2)CC1 | 0.2% (inactive) |
| CC(C)Cc1ccc(S(=O)(=O)N2CCN(C(=O)c3ccco3)CC2)cc1 | 9.1% (inactive) |
| CCN1C(=O)C(C(=O)NC(C)c2ccccc2)C2CC1(C)Oc1ccccc12 (centres undefined) | 14.7% (inactive) |
| Cc1ccc(OS(=O)Nc2cccc3nccnc23)cc1 (centres undefined) | 8.8% (inactive) |
| CCOc1cc(C(=O)N2CCc3cc(OC)c(OC)cc3C2)ccc1OC(F)F | 31.7% (inactive) |
| O=C(O)CCC(=O)Nc1ccc(N2CCOCC2)cc1 | 7.6% (inactive) |
| O=C(c1cccc(C(=O)N2CCc3ccccc32)n1)N1CCc2ccccc21 | 1.5% (inactive) |
| COCCCN1C(=O)C(=O)/C(=C(/O)c2ccc3c(c2)CC(C)O3)C1c1cccnc1 (centres undefined) | 7.3% (inactive) |
| O=C(NC1CCCCC1)C1CCCN(S(=O)(=O)c2cccs2)C1 (centres undefined) | 10.2% (inactive) |
| C/C(=C\C(=O)c1cccnc1)Nc1ccc(C)c(C)c1 | -5% (inactive) |
| COc1ccc(C)cc1NC(=O)c1[nH]c(C)c(C(C)=O)c1C | 8.7% (inactive) |
| O=C(c1ccc2c(c1)OCCO2)C1CCN(S(=O)(=O)c2cccc(F)c2)CC1 | 6.7% (inactive) |
| Cc1ccsc1C(=O)OCC(=O)c1cc(C)n(CC2CCCO2)c1C (centres undefined) | 55.2% (active) |

| SMILES | inhibition |
| --- | --- |
| O=c1cccc(-c2ccc(Br)cc2)o1 | 10.6% (inactive) |
| Cc1cc(C(=O)COC(=O)c2cccs2)c(C)n1-c1c(C)n(C)n(-c2ccccc2)c1=O | 20% (inactive) |
| C=CCNC(=O)c1cc(-c2ccccc2O)on1 | -6.4% (inactive) |
| CC1CCCCC1NC(=O)CCS(=O)(=O)c1cccc2nonc12 (centres undefined) | 10.9% (inactive) |
| Cc1ccc(C)c(S(=O)(=O)N2CC(=O)Nc3ccccc32)c1 | 13.2% (inactive) |
| O=C(NCc1ccco1)C1CCCN(S(=O)(=O)c2cccc3nonc23)C1 (centres undefined) | 0.7% (inactive) |
| O=C(CN1C2CCC1CC(NC(=O)C1CC1)C2)NCc1ccccc1 (centres undefined) | 7.7% (inactive) |
| O=C(NCc1ccco1)c1cc2sccc2n1Cc1ccc(F)cc1 | 19.8% (inactive) |
| CNC(=O)CSc1nnc(CCc2ccccc2)n1-c1ccccc1 | 11.6% (inactive) |
| CC(C)CCn1c(CN(C)Cc2ccccc2)nc2c1c(=O)n(C)c(=O)n2C | 10.4% (inactive) |
| CCOc1ccc(OCc2ccc(C(=O)Nc3cccc(C)n3)o2)cc1 | -17.7% (inactive) |
| COC(=O)c1ccc(NC(=O)CN(c2ccc(C)cc2)S(=O)(=O)c2c(C)n[nH]c2C)cc1 | 21.2% (inactive) |
| CC(=O)Oc1ccc(C(=O)Nc2nccs2)cc1 | 11.8% (inactive) |
| CCN(CC)S(=O)(=O)c1ccc2nc(COC(=O)c3n[nH]c4ccccc34)[nH]c2c1 | 12.4% (inactive) |
| Cc1cc(=O)n2c3c(cccc13)CCC2 | 7.5% (inactive) |
| Cc1ccc(-c2noc(CCC(=O)Nc3ccccc3N3CCN(C)CC3)n2)cc1 | -2% (inactive) |
| O=C(CCC(=O)N1CCN(S(=O)(=O)c2ccccc2)CC1)NC1CCCc2ccccc21 (centres undefined) | 15.4% (inactive) |
| CS(=O)(=O)N1CCN(C(=O)Cc2ccccc2)CC1 | 5.7% (inactive) |
| CCOc1ccc(OCC)c(NC(=O)C2CCN(S(=O)(=O)c3c(C)noc3C)CC2)c1 | 15.5% (inactive) |
| Cc1cccc(NC(=O)C2CCCN2S(=O)(=O)c2ccc(F)cc2)c1C (centres undefined) | 19.8% (inactive) |
| O=C(CSc1ncccn1)NC(=O)NCc1ccccc1 | 13.2% (inactive) |
| Cc1ccnc(N2CCC(C(=O)NC3CCCCCC3)CC2)n1 | 11.5% (inactive) |
| O=C(C(NS(=O)(=O)c1cccc2nsnc12)c1ccccc1)N1CCN(c2ccccn2)CC1 (centres undefined) | 10.9% (inactive) |
| COc1ccc(CCn2c(=N)c(C(=O)NCc3ccco3)cc3c(=O)n4cccc(C)c4nc32)cc1 | 7.9% (inactive) |
